Data published in PMC10692362 (Acta Pharmaceutica Sinica. B, 2023).
Positions count from the first letter of the chain named.

Legend:
[1] = system: ERα^WT and ERα^MUT BC cell lines (MCF-7, LCC-2, T-47D, T-47D^D538G, T-47D^Y537S); assay: Apoptosis by flow cytometry; assay type: cell-based, human; settings: 5 μmol/L, 48 h
MCF-7 cells = assay: Cell viability assay; assay type: cell-based, human
LCC-2 cells = assay: Cell viability assay on tamoxifen-resistant LCC-2 cells; assay type: cell-based; settings: Homo sapiens, LCC2, read-out: LCC-2 IC50
ERα [2] = target: T1, ERα (Homo sapiens, UniProt P03372); assay: cell-based; assay type: cell-based
T1 sequence (P03372 1-595): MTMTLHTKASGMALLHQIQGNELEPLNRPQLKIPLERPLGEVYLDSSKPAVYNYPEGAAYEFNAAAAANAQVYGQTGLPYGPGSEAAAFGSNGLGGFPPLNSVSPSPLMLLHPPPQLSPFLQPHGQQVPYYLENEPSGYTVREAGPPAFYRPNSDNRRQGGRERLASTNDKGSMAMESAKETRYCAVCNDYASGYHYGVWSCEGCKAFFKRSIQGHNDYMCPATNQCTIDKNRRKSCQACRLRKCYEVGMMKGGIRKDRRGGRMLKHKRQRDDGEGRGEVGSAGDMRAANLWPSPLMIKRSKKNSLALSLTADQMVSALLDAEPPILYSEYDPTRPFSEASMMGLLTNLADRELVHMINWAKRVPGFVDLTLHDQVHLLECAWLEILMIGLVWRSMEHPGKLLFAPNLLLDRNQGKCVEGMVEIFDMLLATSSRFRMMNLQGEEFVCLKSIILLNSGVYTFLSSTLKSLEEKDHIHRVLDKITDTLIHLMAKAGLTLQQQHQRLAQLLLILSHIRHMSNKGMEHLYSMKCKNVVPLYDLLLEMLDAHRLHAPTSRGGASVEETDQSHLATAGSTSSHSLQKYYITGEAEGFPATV

ERβ = ERβ (Homo sapiens, UniProt Q92731); assay: ER transcriptional activity; assay type: cell-based
ERβ, sequence (Q92731 whole entry): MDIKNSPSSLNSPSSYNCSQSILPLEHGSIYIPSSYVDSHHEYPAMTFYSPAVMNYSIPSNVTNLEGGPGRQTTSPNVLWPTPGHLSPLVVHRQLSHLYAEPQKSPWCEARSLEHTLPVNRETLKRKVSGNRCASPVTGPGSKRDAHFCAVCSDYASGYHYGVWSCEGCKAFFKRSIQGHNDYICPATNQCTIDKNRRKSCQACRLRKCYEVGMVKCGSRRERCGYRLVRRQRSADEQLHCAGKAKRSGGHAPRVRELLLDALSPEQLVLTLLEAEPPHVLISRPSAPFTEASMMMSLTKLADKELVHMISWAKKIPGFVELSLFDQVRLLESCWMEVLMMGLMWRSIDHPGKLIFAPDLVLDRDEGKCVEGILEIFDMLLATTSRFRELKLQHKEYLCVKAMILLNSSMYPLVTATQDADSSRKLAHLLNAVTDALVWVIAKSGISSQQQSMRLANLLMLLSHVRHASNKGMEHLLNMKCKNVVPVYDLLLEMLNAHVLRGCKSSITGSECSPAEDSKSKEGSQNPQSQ

ERα [3] = assay: Immunoblot analysis of ERα degradation across ERα^WT and ERα^MUT BC cell lines; assay type: cell-based, human; settings: 5 μmol/L 29c with 10 μmol/L MG-132
MCF-7 tumor xenograft = MCF-7 tumor xenograft model in BALB/c nude mice; assay type: in vivo
Procedure, shortened: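 Female BALB/c nude mice (15–18 g, 5 weeks old) received 1 × 10⁷ MCF-7 cells in 100 μL PBS into the right axillary mammary fat pad. Tumour volume (W² × L × 0.5) and body weight were measured every 2 days. Mice were sacrificed on Day 33. Tumours were assessed by IHC (Ki-67, ERα) and ERα Western blot.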

PK studies in mice = assay type: in vivo, BALB/c female mice
Procedure, shortened: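 Female BALB/c mice (n = 3/group) were dosed iv at 2 mg/kg in DMSO/PEG400/β-cyclodextrin/saline (5:40:10:45), ip at 4 mg/kg in DMSO/PEG400/saline (5:40:55), or po at 20 mg/kg in corn oil/DMSO (95:5). Blood was sampled at […]. Plasma was deproteinised with MeCN and analysed by LC/MS/MS, with three plasma samples per time point.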

T-47D^D538G cells = assay: Cell viability assay; assay type: cell-based, human; settings: Homo sapiens, 72 h, read-out: T-47D^D538G IC50
ERα C530S mutant = target: T2, ERα C530S mutant (Homo sapiens, UniProt P03372, C530S); assay: Immunoblot analysis of ERα C530S mutant protein in HEK-293T cells; assay type: cell-based; settings: HEK-293T^C530S cells, compared with wild type
T2 sequence (P03372 1-595 C530S): T1 sequence (P03372 1-595) with C530S
Procedure, shortened: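 HEK-293T cells transfected with a plasmid carrying the single C530→S530 ERα point mutation, then treated with test compound. Cells lysed in RIPA buffer; proteins separated by SDS-PAGE and transferred to PVDF. Membranes blocked with 5% skim milk, probed overnight with rabbit anti-ERα and mouse anti-β-actin (loading control), then goat anti-rabbit secondary for 1 h. Developed by ECL.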

[4] = control as 0%, 10 nmol/L E2 as 100%
[5] = female, BALB/c, mouse, plasma, ip, 4 mg/kg
[6] = female, BALB/c, mouse, plasma, iv, 2 mg/kg
[7] = female, BALB/c, mouse, plasma, po, 20 mg/kg

CC(C)=CC(=O)Nc1ccc(C2=C(c3ccc(O)cc3)C3OC2CC3S(=O)(=O)N(CC(F)(F)F)c2ccc(O)cc2)cc1 (centres unmarked) [Compound 29c, N-(4-(3-(4-Hydroxyphenyl)-5-(N-(4-hydroxyphenyl)-N-(2,2,2-trifluoroethyl)sulfamoyl)-7-oxabicyclo[2.2.1]hept-2-en-2-yl)phenyl)-3-methylbut-2-enamide]
Induction of apoptosis [1]: significantly induced apoptosis | fold higher potency than 4-OHT, MCF-7 (MCF-7 cells): 12 fold | IC50 (MCF-7 cells; Homo sapiens, MCF7, 72 h, read-out: MCF-7 IC50): 0.056 ± 0.004 µM | fold higher potency than Ful, MCF-7 (MCF-7 cells; compared with fulvestrant): 2.5 fold | IC50 (LCC-2 cells): 2.1 ± 0.37 µM | IC50 (ERα [2]): 0.023 µM | Agonist mode ERα Eff (%E2) (ERα [2]; [4]): 5 ± 1 %E2 | Antagonist mode ERα Eff (%E2) (ERα [2]; with 10 nmol/L 17β-estradiol): 76 ± 1 %E2 | Agonist mode ERβ Eff (%E2) (ERβ; [4]): 19 ± 1 %E2 | Antagonist mode ERβ Eff (%E2) (ERβ; with 10 nmol/L 17β-estradiol): 27 ± 2 %E2 | ERα degradation with proteasome inhibitor (ERα [3]): lost its ability to degrade ERα | ERα level in xenograft tumors (IHC, Western blot) (MCF-7 tumor xenograft; 4 mg/kg ip): significantly degrade ERα | TGI (tumor growth inhibition) (MCF-7 tumor xenograft; 4 mg/kg ip every other day, Day 32): 92% | Tumor weight, 29c compared with Ful (MCF-7 tumor xenograft; both at 2 mg/kg): no statistically significant difference in tumor weight | H&E analysis of main visceral organs (MCF-7 tumor xenograft; heart, liver, spleen, kidney, ip administration): did not show significant changes in the main visceral organs | Body weight of mice (MCF-7 tumor xenograft; ip 2 or 4 mg/kg every other day): did not apparently reduce mice body weight | Tumor cell proliferation (Ki-67 IHC) (MCF-7 tumor xenograft; ip administration): significantly reduced tumor cell proliferation | Tumor growth inhibition activity (MCF-7 tumor xenograft; ip dose of 2 or 4 mg/kg): significant tumor growth inhibition | AUC (PK studies in mice; [5]): 0.96 µg·h/mL | Cmax (PK studies in mice; [5]): 0.352 µg/mL | Tmax (PK studies in mice; [5]): 0.167 h | half-life (PK studies in mice; [5]): 6.38 h | AUC (PK studies in mice; [6]): 1.21 µg·h/mL | Cmax (PK studies in mice; [6]): 1.42 µg/mL | Tmax (PK studies in mice; [6]): 0.083 h | Vd (PK studies in mice; [6]): 4.5 L/kg | clearance (PK studies in mice; [6]): 1.66 L/h/kg | half-life (PK studies in mice; [6]): 2.77 h | AUC (PK studies in mice; [7]): 0.36 µg·h/mL | Cmax (PK studies in mice; [7]): 0.153 µg/mL | Tmax (PK studies in mice; [7]): 0.5 h | half-life (PK studies in mice; [7]): 5.81 h | Oral bioavailability (PK studies in mice; mice): insufficient oral bioavailability | IC50 (T-47D^D538G cells): 1.91 ± 0.18 µM | ERα C530S degradation ability (ERα C530S mutant): decreased
